Test results: ChEMBL document CHEMBL1147085, “Metabolism and pharmacokinetics of a novel Src kinase inhibitor TG100435 ([7-(2,6-dichloro-phenyl)-5-methyl-benzo[1,2,4]triazin-3-yl]-[4-(2-pyrrolidin-1-yl-ethoxy)-phenyl]-amine) and its active N-oxide metabolite TG100855 …” (Drug Metab Dispos, 2007)

Columns and labels:
[1] = Drug level in BALB/c mouse plasma at 5 mg/kg, iv; type: ADME, organism-based; parameters: dose 5 mg/kg, route intravenous
In short: (§1)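 Male BALB/c mice (~25 g); fasted overnight for single p.o. dosing, not fasted for i.v. or i.p. dosing. Composite blood sampling, n=3 per time point: 5, 15, 30 min, 1, 3, 6, 24, 48 hr after i.v. dose; 0.5, 1, 3, 5, 8, 24, 30, 48 hr after p.o. or i.p. dose. Heparinized plasma, both parent and N-oxide measured by LC/MS/MS (MRM 494.2/98.1 and 510.2/98.1); non-compartmental analysis, AUC by linear trapezoidal rule.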

[2] = Volume of distribution in Sprague-Dawley rat at 5 mg/kg, iv; type: ADME, organism-based; parameters: dose 5 mg/kg, route intravenous; settings: in vivo
[3] = AUC (0 to last) in Beagle dog at 25 mg/kg, po; type: ADME, organism-based, Canis lupus familiaris; parameters: dose 25 mg/kg, route oral, time 0 - last; settings: plasma
[4] = Clearance in Beagle dog at 5 mg/kg, iv; type: ADME, organism-based, Canis lupus familiaris; parameters: dose 5 mg/kg, route intravenous; settings: in vivo
[5] = AUC (0 to infinity) in BALB/c mouse at 25 mg/kg, po; type: ADME, organism-based; parameters: time infinity, dose 25 mg/kg, route oral; settings: plasma; in short: as §1
[6] = Volume of distribution in Beagle dog at 5 mg/kg, iv; type: ADME, organism-based, Canis lupus familiaris; parameters: dose 5 mg/kg, route intravenous; settings: in vivo
[7] = Clearance in BALB/c mouse at 5 mg/kg, iv; type: ADME, organism-based; parameters: dose 5 mg/kg, route intravenous; settings: in vivo; in short: as §1
[8] = Clearance in Sprague-Dawley rat at 5 mg/kg, iv; type: ADME, organism-based; parameters: dose 5 mg/kg, route intravenous; settings: in vivo
[9] = Tmax in Sprague-Dawley rat at 25 mg/kg, po; type: ADME, organism-based; parameters: dose 25 mg/kg, route oral; settings: in vivo
[10] = AUC (0 to infinity) in Sprague-Dawley rat at 25 mg/kg, po; type: ADME, organism-based; parameters: time infinity, dose 25 mg/kg, route oral; settings: plasma
[11] = Bioavailability in Sprague-Dawley rat at 25 mg/kg, po; type: ADME, organism-based; settings: in vivo
[12] = Bioavailability in Beagle dog at 25 mg/kg, po; type: ADME, organism-based, Canis lupus familiaris; settings: in vivo
Canis familiaris = assay: Bioavailability in Beagle dog assessed as AUC of ([7-(2,6-Dichloro-phenyl)-5-methyl-benzo[1,2,4]triazin-3-yl]-{4-[2-(1-pyrrolidin-1-yl-ethoxy)-phenyl]-amine) at 25 mg/kg, po; type: ADME, organism-based, Canis lupus familiaris; settings: in vivo
[13] = AUC (0 to infinity) in Beagle dog at 25 mg/kg, po; type: ADME, organism-based, Canis lupus familiaris; parameters: time infinity, dose 25 mg/kg, route oral; settings: plasma
[14] = AUC (0 to last) in BALB/c mouse at 25 mg/kg, po; type: ADME, organism-based; parameters: time 0 - last, dose 25 mg/kg, route oral; settings: plasma; in short: as §1
[15] = Half life in BALB/c mouse at 5 mg/kg, iv; type: ADME, organism-based; parameters: dose 5 mg/kg, route intravenous; settings: in vivo; in short: as §1
[16] = Drug level in Beagle dog plasma at 5 mg/kg, iv; type: ADME, organism-based, Canis lupus familiaris; parameters: dose 5 mg/kg, route intravenous
[17] = Volume of distribution in BALB/c mouse at 5 mg/kg, iv; type: ADME, organism-based; parameters: dose 5 mg/kg, route intravenous; settings: in vivo
[18] = Half life in Sprague-Dawley rat at 5 mg/kg, iv; type: ADME, organism-based; parameters: dose 5 mg/kg, route intravenous; settings: in vivo
[19] = Drug level in Sprague-Dawley rat plasma at 5 mg/kg, iv; type: ADME, organism-based; parameters: dose 5 mg/kg, route intravenous
[20] = AUC (0 to infinity) in BALB/c mouse at 40 mg/kg, po; type: ADME, organism-based; parameters: time infinity, dose 40 mg/kg, route oral; settings: plasma; in short: as §1
[21] = Cmax in Beagle dog at 25 mg/kg, po; type: ADME, organism-based, Canis lupus familiaris; parameters: dose 25 mg/kg, route oral; settings: in vivo
[22] = Half life in Beagle dog at 5 mg/kg, iv; type: ADME, organism-based, Canis lupus familiaris; parameters: dose 5 mg/kg, route intravenous; settings: in vivo
[23] = AUC (0 to infinity) in Sprague-Dawley rat at 5 mg/kg, iv; type: ADME, organism-based; parameters: time infinity, dose 5 mg/kg, route intravenous; settings: plasma
[24] = AUC (0 to infinity) in BALB/c mouse at 5 mg/kg, iv; type: ADME, organism-based; parameters: time infinity, dose 5 mg/kg, route intravenous; settings: plasma; in short: as §1
[25] = Cmax in BALB/c mouse at 25 mg/kg, po; type: ADME, organism-based; parameters: dose 25 mg/kg, route oral; settings: in vivo; in short: as §1
[26] = AUC (0 to infinity) in Sprague-Dawley rat at 30 mg/kg, po; type: ADME, organism-based; parameters: time infinity, dose 30 mg/kg, route oral; settings: plasma
[27] = AUC (0 to infinity) in Beagle dog at 5 mg/kg, iv; type: ADME, organism-based, Canis lupus familiaris; parameters: time infinity, dose 5 mg/kg, route intravenous; settings: plasma
[28] = AUC (0 to last) in Sprague-Dawley rat at 25 mg/kg, po; type: ADME, organism-based; parameters: time 0 - last, dose 25 mg/kg, route oral; settings: plasma

A C0 [1] of 873 ng/mL, a Vd [2] of 9.4 L/kg and an AUC(0-t) [3] of 2540 ng·h/mL were found for `Cc1cc(-c2c(Cl)cccc2Cl)cc2nnc(Nc3ccc(OCCN4CCCC4)cc3)nc12` in this work. It also gave a clearance [4] of 14.5 mL/min/kg, an AUC(0-inf) [5] of 15300 ng·h/mL and a Vd [6] of 18.7 L/kg. It also gave a clearance [7] of 20.1 mL/min/kg, a clearance [8] of 12.7 mL/min/kg and a Tmax [9] of 8 h. For the same molecule, the AUC(0-inf) [10] was 8010 ng·h/mL, the bioavailability [11] was 23% and the bioavailability [12] was 10.7%. The AUC (Canis familiaris) was 6470 ng·h/mL, the AUC(0-inf) [13] was 3110 ng·h/mL and the AUC(0-t) [14] was 15000 ng·h/mL. For the same molecule, the half-life [15] was 5.4 h, the C0 [16] was 1660 ng/mL and the Vd [17] was 9.4 L/kg. It also gave a half-life [18] of 8.9 h, a C0 [19] of 1650 ng/mL and an AUC(0-inf) [20] of 35100 ng·h/mL. It also gave a Cmax [21] of 102 ng/mL, a half-life [22] of 15.1 h and an AUC(0-inf) [23] of 7030 ng·h/mL. It also gave an AUC(0-inf) [24] of 4140 ng·h/mL, a Cmax [25] of 618 ng/mL and an AUC(0-inf) [26] of 8120 ng·h/mL. The AUC(0-inf) [27] was 5800 ng·h/mL and the AUC(0-t) [28] was 7980 ng·h/mL.
